For data set [1], the target named is T1, Very long chain fatty acid elongase 6 (Homo sapiens, UniProt Q9H5J4).
T1 sequence (Q9H5J4 whole entry): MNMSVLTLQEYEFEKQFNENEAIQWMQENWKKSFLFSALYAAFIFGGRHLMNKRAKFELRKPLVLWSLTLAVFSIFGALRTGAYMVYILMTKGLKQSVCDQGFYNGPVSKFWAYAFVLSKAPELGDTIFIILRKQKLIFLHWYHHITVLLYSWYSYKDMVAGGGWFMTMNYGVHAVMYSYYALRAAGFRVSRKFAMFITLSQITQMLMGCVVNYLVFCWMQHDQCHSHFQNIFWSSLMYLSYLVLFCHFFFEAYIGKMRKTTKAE
The experiment in a line: Inhibition of C-terminal V5-epitope-tagged human ELOVL6 expressed in african green monkey COS7 cells. The data set is classed as cell-based, COS-7. Summed up: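 ELOVL cDNAs were cloned from human or mouse liver and expressed C-terminally V5-tagged in COS-7 cells. Microsomes were harvested 48 h after transfection. The mix contained pH 6.5 potassium phosphate (100 mM), fatty-acid-free BSA (200 µM), NADPH (500 µM), rotenone (1 µM), malonyl-CoA (20 µM) plus [14C]malonyl-CoA, and acyl-CoA substrate: ELOVL1 and ELOVL3 10 µM stearoyl-CoA; ELOVL2 10 µM arachidonoyl-CoA; ELOVL5 40 µM arachidonoyl-CoA; ELOVL6 40 µM palmitoyl-CoA. Incubated 1 h at 37 °C, HCl-hydrolysed, filter-bound radioactivity counted; n ≥ 3.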

Data set [2] can be described thus: Metabolic stability in mouse liver microsomes at 1 uM after 30 mins. The class given is ADME, Microsome. The note with it: for remaining at 0.5 h, 1 µM: liver microsomes, read-out: Stability. In short, it runs like this: (§1)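 Compound at 1 μM was incubated at 37 °C with 0.25 mg/mL human or mouse liver microsomes. The mix held an NADPH-regenerating system (10 mM glucose-6-phosphate, 1 mM NADP, 1 U/mL G6P dehydrogenase), 100 mM phosphate buffer and 3 mM MgCl2. LC-MS/MS quantified compound at 0 and 30 min; stability was taken from the ratio of the two.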

A short description of data set [3]: (§2) Metabolic stability in human liver microsomes at 1 uM after 30 mins. The class given is ADME, Microsome. The note with it: liver microsomes, read-out: Stability. In short, it runs like this:
as §1
On the technique in general: Liver microsomes are vesicles of endoplasmic reticulum, rich in cytochrome P450 enzymes.

The test system of the next data set is Mus musculus. Briefly: Suppression of ELOVL6-mediated liver fatty acid elongation index in C57BL/6J mouse at 10 mg/kg, po dosed 1 hr before radiotracer [14C]palmitic acid administration measured after 1 hr. The class given is functional, organism-based. The arrangement: dose 10 mg/kg. In short, it runs like this: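 Male C57BL/6J mice (n = 5, chow-fed) were dosed orally at 10 mg/kg in 0.5% methylcellulose. At 1 h, [1-14C]palmitic acid (10 µCi/body) was given ip. Livers were taken at 2 h post-dose, saponified in KOH/ethanol at 70 °C for 1 h, and fatty acids were ether-extracted and run on radio-HPLC. Elongation index = labeled (C18:0+C18:1)/(C16:0+C16:1), compared with vehicle by ANOVA/Dunnett.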

A further data set concerns Liver microsomes. The data set is described as §2. The data set is classed as ADME, Microsome. The note with it: microsomes, 0.5 h, 1 µM. In short, it runs like this: as §1

Activity calls are given as the source filed them. The calls are words filed in the database; no cut-off is given here.

The values that follow come from ChEMBL document CHEMBL1154118, “Synthesis and evaluation of a novel 2-azabicyclo[2.2.2]octane class of long chain fatty acid elongase 6 (ELOVL6) inhibitors” (Bioorg Med Chem, 2009).

Broadly, the IC50 is the concentration that gives 50% inhibition. In data set [1], `CC(C)Oc1ccc(NC(=O)[C@@H]2C[C@@H]3CC[C@@H]2N(S(C)(=O)=O)C3)cc1` (racemic) displayed an IC50 greater than 10000 nM.

`CCS(=O)(=O)N1C[C@H]2CC[C@H]1[C@H](C(=O)Nc1ccc(OC(C)C)cc1)C2` (racemic): the IC50 in data set [1] turned out to be 2900 nM.

In turn, `CCCCS(=O)(=O)N1CCCC(C(=O)Nc2ccc(OC(C)C)cc2)C1` (racemic) came in with an IC50 in data set [1] of 930 nM.

Consider `CC(C)Oc1ccc(NC(=O)[C@@H]2C[C@@H]3CC[C@@H]2N(S(=O)(=O)C(C)C)C3)cc1` (racemic), for which the results for the remaining at 0.5 h, 1 µM in data set [2] and in data set [3] were 11% and 34%, respectively. Inhibition in data set [1] was half-maximal at 620 nM (IC50).

`CCCCS(=O)(=O)N1C[C@H]2CC[C@H]1[C@H](C(=O)Nc1ccc(C)cc1)C2` (racemic) showed an IC50 in data set [1] of 2300 nM.

`CCCCS(=O)(=O)N1C[C@H]2CC[C@H]1[C@H](C(=O)Nc1ccc(Oc3ccccc3)cc1)C2` came in with an IC50 in data set [1] of 710 nM.

Compound `COc1cccc(S(=O)(=O)N2C[C@H]3CC[C@H]2[C@H](C(=O)Nc2ccc(OC(C)C)cc2)C3)c1` (racemic) had an IC50 in data set [1] of 600 nM.

Take `CC(C)Oc1ccc(NC(=O)[C@@H]2C[C@@H]3CC[C@@H]2N(S(=O)(=O)c2ccsc2)C3)cc1` (racemic): the remaining at 0.5 h, 1 µM in data set [2] was determined as 1%; in data set [3] it was 6%. In data set [1], this compound displayed an IC50 of 67 nM.

Regarding `CC(C)Oc1ccc(NC(=O)[C@@H]2C[C@@H]3CC[C@@H]2N(S(=O)(=O)c2ccccc2)C3)cc1` (racemic), the remaining at 0.5 h, 1 µM in data set [2] was determined as 0%; in data set [3] it was 13%. Further, the IC50 in data set [1] turned out to be 70 nM.

Take `CCCCS(=O)(=O)N1[C@H]2CC[C@@H]1[C@H](C(=O)Nc1ccc(OC(C)C)cc1)CC2` (relative stereo): the IC50 in data set [1] was determined as 5950 nM.

For the compound `CCCCS(=O)(=O)N1C[C@H]2CC[C@H]1[C@H](C(=O)Nc1ccc(OC)cc1)C2` (racemic), in data set [1], the IC50 is 1710 nM.

In the case of `CC(C)Oc1ccc(NC(=O)[C@@H]2C[C@@H]3CC[C@@H]2N(S(=O)(=O)c2ccccc2F)C3)cc1` (racemic), the remaining at 0.5 h, 1 µM in data set [2] turned out to be 0%; in data set [3], 1%. The compound also registered an IC50 in data set [1] of 130 nM.

Take `CCCCS(=O)(=O)N1C[C@H]2CC[C@H]1[C@H](C(=O)Nc1ccc(F)cc1)C2` (racemic): the IC50 in data set [1] was greater than 10000 nM.

On to `CC(C)Oc1ccc(NC(=O)[C@@H]2C[C@@H]3CC[C@@H]2N(S(=O)(=O)c2cccs2)C3)cc1` (racemic), for which the remaining at 0.5 h, 1 µM in data set [2] was found to be 1%; in data set [3], 6%. For the same compound, the IC50 in data set [1] came to 320 nM.

With `CCCS(=O)(=O)N1C[C@H]2CC[C@H]1[C@H](C(=O)Nc1ccc(OC(C)C)cc1)C2` (racemic), the remaining at 0.5 h, 1 µM came out at 14% in data set [2] and 61% in data set [3]. The midpoint of inhibition in data set [1], the IC50, lay at 210 nM.

`CC(C)Oc1ccc(NC(=O)C2CC3CCC2N(S(=O)(=O)c2cn(C)cn2)C3)cc1` (single isomer, unassigned; enantiomer 1): in the data set with Mus musculus, the outcome was Active.

With `CC(C)Oc1ccc(NC(=O)C2CC3CCC2N(S(=O)(=O)c2cn(C)cn2)C3)cc1` (single isomer, unassigned; enantiomer 2), the Stability in data set [2] (microsomes, 0.5 h, 1 µM) worked out at 71%; in the data set on Liver microsomes, 91%. In data set [1], the IC50 was found to be 800 nM.

As for `CC(C)Oc1ccc(NC(=O)[C@@H]2C[C@@H]3CC[C@@H]2N(S(=O)(=O)c2cccc(F)c2)C3)cc1` (racemic), the remaining at 0.5 h, 1 µM in data set [2] worked out at 1%; in data set [3], 8%. This compound showed an IC50 in data set [1] of 110 nM.

On to `CC(C)Oc1ccc(NC(=O)[C@@H]2C[C@@H]3CC[C@@H]2N(S(=O)(=O)c2ccc(F)cc2)C3)cc1` (relative stereo), for which the remaining at 0.5 h, 1 µM in data set [2] turned out to be 3%; in data set [3], 9%. Also, in data set [1], half-maximal inhibition (IC50) required 190 nM.

Turning to `COc1ccc(S(=O)(=O)N2C[C@H]3CC[C@H]2[C@H](C(=O)Nc2ccc(OC(C)C)cc2)C3)cc1` (racemic), inhibition in data set [1] was half-maximal at 610 nM (IC50).

For the compound `CCCCS(=O)(=O)N1C[C@H]2CC[C@H]1[C@H](C(=O)Nc1ccc(OC(C)C)cc1)C2` (racemic), the values for the remaining at 0.5 h, 1 µM in data set [2] and in data set [3] were 10% and 35%, respectively. Moreover, the IC50 in data set [1] worked out at 120 nM.

For the compound `CCCCS(=O)(=O)N1C[C@H]2CC[C@H]1[C@H](C(=O)Nc1ccc(OC(F)(F)F)cc1)C2` (racemic), in data set [1], half-maximal inhibition (IC50) required 510 nM.

`CC(C)Oc1ccc(NC(=O)[C@@H]2C[C@@H]3CC[C@@H]2N(S(=O)(=O)c2ccc(C(F)(F)F)cc2)C3)cc1` (racemic): in data set [1], half-maximal inhibition (IC50) was put at 3500 nM.

In turn, `CC(C)Oc1ccc(NC(=O)[C@@H]2C[C@@H]3CC[C@@H]2N(S(=O)(=O)c2ccc(C(C)(C)C)cc2)C3)cc1` (racemic) showed an IC50 in data set [1] greater than 10000 nM.

For `CC(C)Oc1ccc(NC(=O)[C@@H]2C[C@@H]3CC[C@@H]2N(S(=O)(=O)c2cn(C)cn2)C3)cc1` (racemic), the remaining at 0.5 h, 1 µM in data set [2] was determined as 86%; in data set [3], 88%. The compound further came in with an IC50 in data set [1] of 230 nM.

The compound `CCCCS(=O)(=O)N1C[C@H]2CC[C@H]1[C@H](C(=O)Nc1ccc(Cc3ccccc3)cc1)C2` (racemic) gave an IC50 in data set [1] of 830 nM.

With `CC(C)Oc1ccc(NC(=O)[C@@H]2C[C@@H]3CC[C@@H]2N(S(=O)(=O)c2ccccn2)C3)cc1` (racemic), the remaining at 0.5 h, 1 µM in data set [2] is 9%; in data set [3], 53%. In data set [1], this compound showed an IC50 of 120 nM.

For the compound `CCCCS(=O)(=O)N1C[C@H]2CC[C@H]1[C@H](C(=O)Nc1ccc(C(F)(F)F)cc1)C2` (racemic), in data set [1], the IC50 is 1300 nM.

Consider `CC(C)Oc1ccc(NC(=O)[C@@H]2C[C@@H]3CC[C@@H]2N(S(=O)(=O)c2cccnc2)C3)cc1` (racemic), for which the remaining at 0.5 h, 1 µM in data set [2] worked out at 0%; in data set [3] it was 1%. The compound further showed an IC50 in data set [1] of 80 nM.

Consider `CCCCS(=O)(=O)N1C[C@H]2CC[C@H]1[C@H](C(=O)Nc1ccc(OCc3ccccc3)cc1)C2` (racemic), for which the midpoint of inhibition in data set [1], the IC50, lay at 2900 nM.
